This note sets out measurements from ChEMBL document CHEMBL1287760, “Optimization of purine-nitrile TbcatB inhibitors for use in vivo and evaluation of efficacy in murine models” (Bioorg Med Chem, 2010).

Values after ≈ are worked out from the molar mass of the structure shown.

The test system of one data set is HEK293. Put plainly: Cytotoxicity against human HEK293 cells after 72 hrs by alamar blue assay. The class given is cell-based. To be noted: hek293, 72 h. On the technique in general: Alamar Blue is a resazurin reagent that responds to reducing activity.
The test system of a further data set is HepG2. In words: Cytotoxicity against human HepG2 cells after 72 hrs by alamar blue assay. Format: cell-based. Particulars: hepg2, 72 h.
Another data set deals with BJ. In words: Cytotoxicity against human BJ cells after 72 hrs by alamar blue assay. The class given is cell-based.
The next data set concerns Raji. In words: Cytotoxicity against human Raji cells after 72 hrs by alamar blue assay. Format: cell-based.
A short description of data set [1]: Toxicity in human erythrocyte assessed as hemolysis at 10 uM after 5 hrs. Format: cell-based. To be noted: erythrocytes, read-out: Activity. An outline of the steps:
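Human erythrocytes washed three times after spinning whole blood at 1000g for 5 min. Test compound at 10 µM final, 2% hematocrit. PBS negative control; 0.4% saponin dilution series as standard. After centrifugation, supernatant absorbance read at 414 nm and % hemolysis taken from the calibration curve. Triplicate.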

The nature of data set [2]: Chemical stability in dimethyl sulfoxide at pH 3 after 14 days. Format: physicochemical. To be noted: buffer, pH 3, 336 h. An outline of the steps:
(§1)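 DMSO stability followed over 14 days for non-metabolic degradation.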

The nature of data set [3]: Chemical stability in dimethyl sulfoxide at pH 5 after 14 days. Format: physicochemical. To be noted: buffer, pH 5, 336 h. An outline of the steps:
as §1

Data set [4] can be described thus: Chemical stability in dimethyl sulfoxide at pH 7.4 after 14 days. Format: physicochemical. Particulars: buffer, pH 7.4, 336 h. A digest of the protocol: as §1
The nature of data set [5]: Chemical stability in phosphate buffered saline at pH 3 after 14 days. Format: physicochemical. To be noted: buffer, pH 3, 336 h. An outline of the steps:
(§2)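 Stability in PBS (pH 3, 5 and 7.4) followed over 14 days for non-metabolic degradation.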

The nature of data set [6]: Chemical stability in phosphate buffered saline at pH 5 after 14 days. Particulars: buffer, pH 5, 336 h. Format: physicochemical. A digest of the protocol: as §2
The nature of data set [7]: Chemical stability in phosphate buffered saline at pH 7.4 after 14 days. Format: physicochemical. Particulars: buffer, pH 7.4, 336 h. An outline of the steps: as §2
Data set [8] is described as follows: Half life in CD1 mouse liver microsomes by UPLC-MS analysis. Format: ADME, Microsome. Particulars: CD1, mouse, liver microsomes. A digest of the protocol:
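CD-1 female mouse liver microsomes in 0.1 M potassium phosphate pH 7.4 with EDTA and NADPH-regenerating solutions, 37 °C, shaken. Samples at 0, 0.5, 1 and 2 h quenched with cold acetonitrile containing caffeine internal standard. UPLC–MS (SIR) read-out. Log peak-area ratio versus time gives slope; k = −2.303 × slope, t1/2 = 0.693/k.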
On the technique in general: Liver microsomes are a subcellular fraction often used to study metabolism.

Data set [9] is described as follows: Half life in CD1 mouse plasma by UPLC-MS analysis. Format: ADME, cell-free. An outline of the steps: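 Half-life in mouse plasma measured at 37 °C.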
The nature of data set [10]: Permeability of the compound assessed as ratio of compound in acceptor chamber to amount of compound in donor chamber at pH 3 by PAMPA assay. The class given is ADME. On the technique in general: In PAMPA a lipid-coated filter parts donor from acceptor wells.
Data set [11] in a line: Permeability of the compound assessed as ratio of compound in acceptor chamber to amount of compound in donor chamber at pH 5 by PAMPA assay. The class given is ADME.
A short description of data set [12]: Permeability of the compound assessed as ratio of compound in acceptor chamber to amount of compound in donor chamber at pH 7.4 by PAMPA assay. Format: ADME.
The nature of data set [13]: Aqueous solubility of compound in deionized water. Format: physicochemical. An outline of the steps: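 Aqueous solubility measured in deionized water.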
The test system of the next data set is Trypanosoma brucei. Put plainly: Antitrypanosomal activity against Trypanosoma brucei after 48 hrs. Format: functional, organism-based.
In data set [14] the test system is Mus musculus. In words: Stability of the compound in po dosed mouse blood. The class given is ADME, organism-based. Particulars: in vivo. A digest of the protocol: (§3)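 Oral gavage of compound suspensions to female Balb/c mice; blood sampled retro-orbitally at 1, 2 and 4 h (one sample per mouse) and by cardiac puncture at 48 h. Parent compound and metabolites measured by UPLC–MS; metabolite identity assigned by MS/MS against a synthesized standard.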

The test system of data set [15] is Mus musculus. Put plainly: Stability of the compound in po dosed mouse blood assessed as 5-(2-cyano-6-(3,4-dichlorobenzylamino)-9H-purin-9-yl)pentanoic acid level after 1 hr. To be noted: in vivo. The class given is ADME, organism-based. An outline of the steps: as §3
Data set [16] is described as follows: Therapeutic index, ratio of EC50 for human cells to EC50 for Trypanosoma brucei. Particulars: human cells versus Trypanosoma brucei, read-out: Ratio EC50. An outline of the steps:
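Index = EC50 against the most sensitive mammalian line (HEK 293, Hep G2, BJ, Raji) divided by EC50 against T.b. brucei.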

`N#Cc1nc(NCc2ccc(Cl)c(Cl)c2)c2ncn(CCCCCO)c2n1`: the Activity entry with HEK293, with HepG2, in the data set on BJ and in the data set on Raji was “Non-toxic” in each case. Moreover, the hemolysis at 5 h, 10 µM in [1] was 0.7%. The Stability result in data set [2], in data set [3], in data set [4], in [5], in data set [6] and in [7] was “Stable” in each case. In addition, the Stability entry with Mus musculus [14] and with Mus musculus [15] was “Unstable” each time. Moreover, the half-life was 1.08 h in [8] and 38.3 h in data set [9]. For the same molecule, the results for the Ratio in data set [10], in data set [11] and in data set [12] were 960, 1512 and 1900, respectively. Besides, in data set [13], the solubility turned out to be 16.1 µM (≈ 6.53 µg/mL). This molecule came in with an EC50 in the data set with Trypanosoma brucei of 380 nM. Moreover, the selectivity ratio in [16] was over 20.

What is called half-life is the time needed for the level to fall by half in the phase considered. A high value points to slow loss. As a reminder, the solubility is the dissolved amount per volume that the medium holds. For orientation: EC50 means the concentration at which the effect is half-maximal. Lower therefore signals a more potent agent.
